Assay results collected from several papers.
Compare with care: the assays were run in different laboratories.
Target: Carbonic anhydrase 2 (CA2, Homo sapiens, UniProt P00918)
Effect on: enzyme activity
Mode: inhibitor

SMILES	test	Ki
OC(Cn1cncn1)(Cn1cncn1)c1ccc(F)cc1F	absorbance	7910 nM
CC(C)CNC(=S)N/N=C/c1ccc(N2CCC(O)CC2)cc1		716 nM
NS(=O)(=O)c1nnc(NC(=O)C2CC23CCCOC3)s1 (centres unmarked)	stopped-flow	50.8 nM
O=c1[nH]c(=O)n([C@H]2C[C@H](O)[C@@H](CO)O2)cc1/C=C/Br	absorbance	7440 nM
CC1CCC(CC(=O)Nc2nnc(S(N)(=O)=O)s2)CC1 (centres unmarked)	stopped-flow	22.3 nM
OC1CCN(c2ccc(/C=N/NC(=S)NCCc3ccccc3)cc2)CC1		656 nM
C[C@H]1CCC[C@H](C(=O)Nc2nnc(S(N)(=O)=O)s2)C1 (racemic)	stopped-flow	14.9 nM
C[C@H]1c2cccc(O)c2C(=O)C2=C(O)[C@]3(O)C(=O)C(C(N)=O)=C(O)[C@@H](N(C)C)[C@@H]3[C@@H](O)[C@@H]21	absorbance	8970 nM
OC1CCN(c2ccc(/C=N/NC(=S)Nc3ccc(F)cc3)cc2)CC1		283 nM
N#CSCc1cc(=O)oc2cc(O)ccc12	stopped-flow	> 100000 nM
OCCOCCN1CCN(C(c2ccccc2)c2ccc(Cl)cc2)CC1 (centres unmarked)	absorbance	11500 nM
Cc1cccc(C)c1NC(=S)N/N=C/c1ccc(N2CCC(O)CC2)cc1		436 nM
NS(=O)(=O)c1nnc(NC(=O)CN2CCC(F)CC2)s1	stopped-flow	14.1 nM
Cc1c(Cl)c(=O)oc2cc(OCCCCSC#N)ccc12	stopped-flow	> 100000 nM
CCOC(=O)N1CCC(=C2c3ccc(Cl)cc3CCc3cccnc32)CC1	absorbance	8270 nM
NS(=O)(=O)c1cnc(NC(=O)CC2CCCCC2)s1	stopped-flow	54.3 nM
OC1CCN(c2ccc(/C=N/NC(=S)Nc3ccccc3)cc2)CC1		507 nM
Cc1ccccc1CC(=O)Nc1nnc(S(N)(=O)=O)s1	stopped-flow	25.7 nM
OC1CCN(c2ccc(/C=N/NC(=S)NCc3ccccc3)cc2)CC1		561 nM
CC(C)[C@H](N)C(=O)OCCOCn1cnc2c(=O)[nH]c(N)nc21	absorbance	5740 nM
